The source of these data is ChEMBL document CHEMBL4622957, “Green asymmetric synthesis of epoxypeptidomimetics and evaluation as human cathepsin K inhibitors” (Bioorg Med Chem, 2020).

Active and inactive are the calls of the source. No cut-off for these calls is given here.

Experiment [1] has as its target T1, Procathepsin L (Homo sapiens, UniProt P07711). Kind of experiment: Inhibition of cathepsin L (unknown origin) at 25 uM using fluorogenic Z-FR-MCA as substrate preincubated for 5 mins followed by substrate addition by spectrofluorimetric assay relative to control.
Target sequence in this assay (P07711 114-333 limits assumed): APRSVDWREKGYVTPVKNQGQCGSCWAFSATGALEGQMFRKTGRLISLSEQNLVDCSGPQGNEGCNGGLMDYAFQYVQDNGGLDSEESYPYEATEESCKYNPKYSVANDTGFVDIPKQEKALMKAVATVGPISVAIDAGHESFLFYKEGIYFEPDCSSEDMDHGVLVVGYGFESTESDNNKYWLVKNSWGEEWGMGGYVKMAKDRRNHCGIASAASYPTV
In experiment [2] the target is T2, Cathepsin K (Homo sapiens, UniProt P43235).
T2 sequence (P43235 whole entry): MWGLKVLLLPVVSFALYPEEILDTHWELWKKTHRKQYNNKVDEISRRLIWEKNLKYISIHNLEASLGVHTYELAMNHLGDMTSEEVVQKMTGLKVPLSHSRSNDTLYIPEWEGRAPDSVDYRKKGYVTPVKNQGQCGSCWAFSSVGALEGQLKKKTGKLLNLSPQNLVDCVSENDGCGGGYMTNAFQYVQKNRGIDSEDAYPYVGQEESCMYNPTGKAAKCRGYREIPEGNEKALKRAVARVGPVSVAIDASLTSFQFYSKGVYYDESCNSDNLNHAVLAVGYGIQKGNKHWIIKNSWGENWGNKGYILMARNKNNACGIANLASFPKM
Kind of experiment: Inhibition of recombinant human cathepsin K using Z-Phe-Arg-MCA as fluorogenic substrate preincubated for 5 mins followed by substrate addition and measured after 5 mins by fluorimetric analysis. In a few lines: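 Recombinant human CatK, expressed in Pichia pastoris and active-site titrated with E-64, was used at 2 nM in 0.1 M sodium acetate pH 5.5 with 2.5 mM DTT and 2.5 mM EDTA at room temperature. Enzyme and inhibitor were preincubated 5 min, then 10 μM Z-Phe-Arg-MCA was added. Fluorescence (ex 380/em 460 nm) was read for 5 min. Triplicates; % inhibition from initial rates; IC50 from ≥7 inhibitor concentrations.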

The target of experiment [3] is T3, Cathepsin K (Homo sapiens) (UniProt P43235).
T3 sequence (whole entry): T2 sequence (P43235 whole entry)
The experiment can be described thus: Mixed type inhibition of recombinant human cathepsin K by Michaelis-Menten plot analysis.

The target of experiment [4] is T2, Cathepsin K. Kind of experiment: Binding affinity to recombinant human cathepsin K.
The target of experiment [5] is T1, Procathepsin L. Kind of experiment: Inhibition of cathepsin L (unknown origin) using fluorogenic Z-FR-MCA as substrate preincubated for 5 mins followed by substrate addition by spectrofluorimetric assay.
Target sequence in this assay (P07711 whole entry): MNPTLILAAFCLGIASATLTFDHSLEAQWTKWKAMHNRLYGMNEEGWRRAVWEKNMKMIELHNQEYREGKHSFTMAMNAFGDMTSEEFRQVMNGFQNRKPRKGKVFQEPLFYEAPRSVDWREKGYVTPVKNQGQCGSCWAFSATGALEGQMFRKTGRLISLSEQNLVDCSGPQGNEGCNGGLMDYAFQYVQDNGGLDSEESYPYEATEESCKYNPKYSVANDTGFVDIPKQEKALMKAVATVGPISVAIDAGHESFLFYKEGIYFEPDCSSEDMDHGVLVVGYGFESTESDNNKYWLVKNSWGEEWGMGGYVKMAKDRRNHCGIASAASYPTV

Take `CCCCCCC[C@H]1O[C@@H]1C(OC(=O)C1CCCCC1)C(=O)NC(C)(C)C` (stereo partly drawn): the inhibition (usually how much of the control response was suppressed) at Procathepsin L [1] amounted to 0%. For the same compound, the IC50 (commonly the concentration needed to halve the response being measured) at Cathepsin K [2] amounted to 7.6 µM.

Turning to `CCCCCCC[C@H]1O[C@@H]1C(OC(=O)c1ccc(I)cc1)C(=O)NC(C)(C)C` (stereo partly drawn), the IC50 at Cathepsin K [2] was found to be 2.21 µM.

`CCCCNC(=O)C([C@H]1O[C@@H]1c1ccccc1)N(Cc1ccccc1)C(=O)c1ccccc1` (stereo partly drawn): the inhibition at Procathepsin L [1] came to 0%. Besides, the IC50 on Cathepsin K [2] worked out at 18.5 µM.

As to `CCCCCCC[C@H]1O[C@@H]1C(OC(=O)c1ccc(I)cc1)C(=O)NCCCC` (stereo partly drawn), the half-inhibitory concentration (IC50) on Cathepsin K [2] was 3.35 µM. In experiment [3], the inhibition result is “Active”. Moreover, at Cathepsin K [4], the Ki (as a rule, a dissociation constant, usually derived from enzyme kinetics or from competition with a known ligand) was 5.45 µM.

As for `CCCCNC(=O)C([C@H]1O[C@@H]1c1ccccc1)N(C(=O)c1ccc(I)cc1)C(C)(C)C` (stereo partly drawn), the inhibition against Procathepsin L [1] turned out to be 30%. Besides, the IC50 on Cathepsin K [2] worked out at 6.44 µM. In experiment [3], the inhibition entry was “Active”. Further, at Cathepsin K [4], the Ki was determined as 9.57 µM.

Compound `CCCCCCC[C@H]1O[C@@H]1C(OC(=O)CCCCCBr)C(=O)NC(C)(C)C` (stereo partly drawn) yielded an inhibition on Procathepsin L [1] of 0%. Moreover, the IC50 at Cathepsin K [2] came to 3.81 µM.

On to `CCCCNC(=O)C([C@H]1O[C@@H]1c1ccccc1Br)N(Cc1ccccc1)C(=O)c1ccccc1` (stereo partly drawn), for which the IC50 at Procathepsin L [5] was more than 50 µM.

Compound `CCCCNC(=O)C([C@H]1O[C@@H]1CC)N(Cc1ccccc1)C(=O)c1ccccc1` (stereo partly drawn) came in with an inhibition at Procathepsin L [1] of 0%.

At Procathepsin L [5], `CCCCCCC[C@H]1O[C@@H]1C(OC(=O)c1ccc(I)cc1)C(=O)NC1CCCCC1` (stereo partly drawn) came in with an IC50 of 5.36 µM.

The compound `CCCCNC(=O)C([C@H]1O[C@@H]1c1ccccc1[N+](=O)[O-])N(Cc1ccccc1)C(=O)c1ccccc1` (stereo partly drawn) returned an IC50 at Procathepsin L [5] of more than 50 µM.
